This note sets out measurements from ChEMBL document CHEMBL4359886, “Imidazo[2,1-a]isoindole scaffold as an uncharted structure active on Leishmania donovani” (Eur J Med Chem, 2019).

Activity calls are given as the source filed them. The calls are words filed in the database; no cut-off is given here. Bounds are passed on as bounds.

For data set [1], the system named is Leishmania donovani. Kind of data set: Antileishmanial activity against Leishmania donovani MHOM/ET/67/HU3 amastigotes harboring luciferase reporter gene infected in macrophage-differentiated human THP1 cells incubated for 72 hrs by luminescence based assay. The format is functional, organism-based. The following applies: MHOM/ET/67/HU3, THP-1, 72 h. The essentials: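 THP-1 cells were differentiated with PMA (20 ng/mL, 48 h), then kept 24 h in fresh medium. They were infected 24 h at 35 °C with stationary luciferase-expressing promastigotes at a macrophage:parasite ratio of 1:10, and free parasites were washed off. Compounds were added at 0.62–40 μM for 72 h at 37 °C. Cells were lysed with 0.1% Triton X-100 and luminescence read. EC50 from three independent experiments in triplicate.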
In general terms: A reporter such as luciferase makes a cellular process visible.

Data set [2] can be described thus: Cytotoxicity against macrophage-differentiated human THP1 cells assessed as reduction in cell viability incubated for 72 hrs by MTT assay. It counts as cell-based. The following applies: macrophage-differentiated THP-1 cells. The gist of the method: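 THP-1 cells (3×10^4 per well) were differentiated with PMA (20 ng/mL, 48 h), then kept 24 h in fresh RPMI-1640 with 10% hiFBS. They were exposed to increasing compound concentrations for 72 h at 37 °C, then read by MTT reduction. CC50 is the 50% reduction versus untreated controls. Three independent experiments in triplicate.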

The nature of data set [3]: Cytotoxicity against human MRC5 cells assessed as reduction in cell viability incubated for 72 hrs by MTT assay. It counts as cell-based. The gist of the method: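 MRC5-SV2 (SV40-transformed human lung fibroblasts) were grown in DMEM with 10% hiFBS at 37 °C, 5% CO₂. Cells were exposed to increasing compound concentrations for 72 h at 37 °C, followed by MTT reduction. CC50 is the concentration reducing proliferation by 50% versus untreated cells. Three independent experiments in triplicate.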

Data set [4] in a line: Selectivity index, ratio of CC50 for macrophage-differentiated human THP1 cells to EC50 for Leishmania donovani MHOM/ET/67/HU3 amastigotes harboring luciferase reporter gene infected in macrophage-differentiated human THP1 cells. It counts as toxicity. As to conditions: macrophage-differentiated THP-1 cells, read-out: Ratio CC50/EC50. The essentials:
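CC50 came from PMA-differentiated THP-1 cells exposed to compound for 72 h at 37 °C and read by MTT reduction (three independent experiments, triplicate). This was divided by the EC50 against intracellular amastigotes, measured by luciferase luminescence after 72 h of treatment.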

Data set [5] relates to Leishmania donovani. Kind of data set: Antileishmanial activity against Leishmania donovani promastigotes incubated for 72 hrs by MTT assay. The format is functional, organism-based. The gist of the method: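 Promastigote proliferation was followed for 72 h in the presence of compound, then read by MTT reduction. EC50 is the concentration giving 50% inhibition of proliferation, from three independent experiments.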
In general terms: Tetrazolium dyes change colour on reduction, which living cells bring about.

Data set [6] deals with Leishmania donovani. Kind of data set: Antileishmanial activity against Leishmania donovani promastigotes harboring 3-Luc gene assessed as decrease in intracellular ATP level using DMNEP-D-luciferin as substrate at 5 to 50 uM measured for 10 mins by luminescence based assay. The format is functional, organism-based. The gist of the method:
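3-Luc promastigotes at 20×10^6 cells/mL in serum-free, phenol-red-free RPMI 1640 containing 50 µM DMNPE-D-luciferin. Once luminescence was stable, compound (5–50 µM) was added and luminescence of the live parasites followed in real time. Expressed as percent of untreated parasites. Parasites given 1.5 µM 1,4-naphthoquinone served as control.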

The subject of data set [7] is Leishmania donovani. Kind of data set: Antileishmanial activity against Leishmania donovani promastigotes harboring 3-Luc gene assessed as decrease in intracellular ATP level at 5 to 50 uM using DMNEP-D-luciferin as substrate pretreated for 4 hrs followed by substrate addition measured for 10 mins by luminescence based assay. The format is functional, organism-based. The gist of the method:
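3-Luc promastigotes, which express cytoplasmic luciferase, at 20×10^6 cells/mL in serum-free, phenol-red-free RPMI 1640, incubated with 5, 10, 20, 30, 40 or 50 µM compound for 4 h at 26 °C. DMNPE-D-luciferin then added to 50 µM final, and luminescence recorded for 10 min. Values given as percent of untreated parasites. 1.5 µM 1,4-naphthoquinone used as respiratory-chain-inhibited control.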

Data set [8] deals with Leishmania donovani. Kind of data set: Induction of mitochondrial membrane depolarization in Leishmania donovani promastigotes at 30 uM incubated for 4 hrs by Rhodamine 123 dye-based flow cytometric assay. It counts as functional, organism-based. The essentials:
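Promastigotes at 20×10^6 cells/mL in serum-free, phenol-red-free RPMI 1640 were incubated with compound for 4 h. Rh123 (0.5 µg/mL) was added for 10 min, unbound probe was washed off, and intracellular accumulation was read by flow cytometry (ex 488/em 520 nm). Parasites given 10 mM KCN served as the dysfunctional-mitochondrion control.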
(In general: A flow cytometer gives signals particle by particle.)

In data set [9] the test system is Leishmania donovani. Kind of data set: Induction of plasma membrane permeabilization in Leishmania donovani promastigotes by sytox green-based fluorescence assay. It counts as functional, organism-based. The essentials: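 Promastigotes at 20×10^6/mL in serum-free, phenol-red-free RPMI 1640 containing 1 µM SYTOX green received compound (10–50 µM tested). Fluorescence increase (ex 485/em 520 nm) was followed in real time. Triton X-100 (0.1% final) was then added to give full permeabilization, taken as 100%.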

Data set [10] concerns Leishmania donovani. Kind of data set: Antileishmanial activity against Leishmania donovani promastigotes incubated for 4 hrs by MTT assay. It counts as functional, organism-based. The gist of the method: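 L. donovani promastigotes at 20×10^6 cells/mL in RPMI 1640 without serum or phenol red were exposed to compound for 4 h at 26 °C. MTT was then added (0.5 mg/mL final) for 2 h, and formazan was solubilized with 0.5% SDS final. A595 was read. IC50 is the concentration inhibiting MTT reduction by 50%. Run in triplicate, repeated at least twice.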

Data set [11] relates to Leishmania donovani. Kind of data set: Induction of plasma membrane permeabilization in Leishmania donovani promastigotes assessed as formation of blebbings in plasma membrane at EC70 incubated for 12 hrs by transmission electron microscopic method. The format is functional, organism-based.
In data set [12] the test system is Leishmania donovani. Kind of data set: Induction of mitochondrial membrane depolarization in Leishmania donovani promastigotes assessed as swelling of mitochondrial cristae at EC70 incubated for 12 hrs by transmission electron microscopic method. The format is functional, organism-based.

Regarding `OC1(Cc2ccc(Cl)cc2)c2ccccc2C2=NCCN21` (stereo not given), the EC50 (as a rule, the midpoint of the concentration-response curve) in the data set on Leishmania donovani [1] came out at 2.1 µM; with Leishmania donovani [5], 11.8 µM. Further, the figures for the 50% cytotoxic concentration (CC50) at 72 h in data set [2] and in data set [3] were 145 µM and 80 µM, respectively. Further, the selectivity ratio in data set [4] was found to be 69.1.
`OC1(Cc2ccc(Cl)cc2)c2cc(Cl)c(Cl)cc2C2=NCCN21` (stereo not given): the EC50 amounted to 2.95 µM in the data set with Leishmania donovani [1] and 6.9 µM in the data set with Leishmania donovani [5]. The CC50 (as a rule, the concentration that lowers cell viability or growth by half) at 72 h in data set [2] was 31.9 µM; in data set [3], 8.91 µM. Further, the selectivity ratio in data set [4] was 10.8.
`C[C@@H]1[C@H](O)[C@@H](C)/C=C/C=C/C=C/C=C/C=C/C=C/C=C/[C@H](O[C@@H]2O[C@H](C)[C@@H](O)[C@H](N)[C@@H]2O)C[C@@H]2O[C@](O)(C[C@@H](O)C[C@@H](O)[C@H](O)CC[C@@H](O)C[C@@H](O)CC(=O)O[C@H]1C)C[C@H](O)[C@H]2C(=O)O` [AMPHOTERICIN B]: the 50% cytotoxic concentration (CC50) at 72 h in data set [2] amounted to 16 µM; in data set [3], 12 µM.
With `OC1(Cc2ccc(Cl)cc2)c2c(Cl)ccc(Cl)c2C2=NCCN21` (stereo not given), the EC50 in the data set on Leishmania donovani [1] stood at 2.62 µM; in the data set on Leishmania donovani [5], 13.3 µM. Further, the result in the data set on Leishmania donovani [6], in the data set on Leishmania donovani [7] and in the data set with Leishmania donovani [8] was Active. The results for the CC50 at 72 h in data set [2] and in [3] were 68.7 µM and 33.8 µM, respectively. The selectivity ratio in data set [4] is 26.2. Besides, the Activity entry in the data set on Leishmania donovani [9] was “Dose-dependent effect”. For the same compound, the IC50 (in general, the concentration needed to halve the response being measured) with Leishmania donovani [10] is 14.4 µM.
On to `OC1(Cc2ccccc2Cl)c2c(Cl)ccc(Cl)c2C2=NCCN21` (stereo not given), for which the midpoint of the response in the data set with Leishmania donovani [1], the EC50, lay at 4.16 µM. The CC50 at 72 h in [2] is 82 µM; in data set [3], 41 µM. In addition, the selectivity ratio in data set [4] is 19.7.
For `CSc1ccc(CC2(O)c3cc(Cl)c(Cl)cc3C3=NCCN32)cc1` (stereo not given), the EC50 with Leishmania donovani [1] was 1 µM; in the data set on Leishmania donovani [5], 2.1 µM. Further, the result in the data set with Leishmania donovani [6], in the data set on Leishmania donovani [7], in the data set with Leishmania donovani [8], with Leishmania donovani [11] and with Leishmania donovani [12] was Active. Besides, the CC50 at 72 h in [2] was 31.1 µM; in [3], 8.48 µM. For the same compound, the selectivity ratio in data set [4] turned out to be 31.1. For the same compound, the Activity entry with Leishmania donovani [9] was “Dose-dependent effect”. The compound also gave an IC50 in the data set on Leishmania donovani [10] of 7.3 µM.
Consider `OC1(Cc2ccccc2)c2ccccc2C2=NCCN21` (stereo not given), for which the midpoint of the response in the data set with Leishmania donovani [1], the EC50, lay at 27.8 µM. Further, the CC50 at 72 h in data set [2] is > 200 µM; in [3] it was 182 µM.
Compound `CSc1ccc(CC2(O)c3c(Cl)ccc(Cl)c3C3=NCCN32)cc1` (stereo not given) registered an EC50 in the data set on Leishmania donovani [1] of 6.65 µM. Also, the CC50 at 72 h in [2] came out at 84.4 µM; in [3] it was 77.4 µM. Besides, in data set [4], the selectivity ratio stood at 12.7.
